The source of these data is ChEMBL document CHEMBL1629423, “Second generation analogs of rigid 6,7-spiro scaffolds targeting the bacterial ribosome” (Bioorg Med Chem Lett, 2010).

The term EC50 denotes the midpoint of the concentration-response curve. A lower EC50 goes with higher potency in that assay. Broadly, the IC50 is the concentration that gives 50% inhibition.

The target of one test is Nucleic Acid. The test can be described thus: Binding affinity to RNA by RNA fluorescence assay. It is filed as nucleic-acid assay. The method in brief: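 Decoding-site model RNA oligonucleotide carrying 2-aminopurine at the flexible adenine A1492. Binding is read as the rise in 2AP fluorescence emission. EC50 is the mean of three replicate experiments per compound (±10%), in μM.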

Another test addresses Bacterial 70S ribosome. The test can be described thus: Binding affinity to Escherichia coli ribosome assessed as inhibition of transcription-translational activity by luciferase assay. It is filed as subcellular. The method in brief:
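Coupled in vitro transcription–translation run in E. coli extract. IC50 values are given in μM and averaged over three replicate experiments per compound (±15%).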

The next test has as its target Ribosome. The test can be described thus: Binding affinity to ribosome in reticulocyte lysate assessed as inhibition of transcription-translational activity by luciferase assay. It is filed as subcellular. The procedure, abridged: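 Eukaryotic counter-screen by coupled transcription/translation (TNT quick) in reticulocyte lysate. IC50 is the mean of three replicate experiments per compound (±15%), in μM.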

Structures are written as SMILES.

Regarding `C=CCC(C)(C)CN[C@@H]1C[C@H](N)[C@@]2(CCC=CCO2)[C@H](O)[C@H]1O`, a half-maximal effect at Nucleic Acid (EC50) was put at 63 µM. Further, the IC50 on Bacterial 70S ribosome is 429 µM; at Ribosome, above 1000 µM.
The corresponding values for `N[C@@H]1C[C@H](N)[C@@]2(CC[C@@H](O)[C@@H](O)CO2)[C@H](O)[C@H]1O` are 141 µM, 168 µM and 160 µM.
The corresponding values for `NC[C@@H]1O[C@H](O[C@H]2[C@@H](O)[C@H](O[C@@H]3[C@@H](O)[C@H](N)C[C@H](N)[C@H]3O[C@H]3O[C@H](CN)[C@@H](O)[C@H](O)[C@H]3N)O[C@@H]2CO)[C@H](N)[C@@H](O)[C@@H]1O` [FRAMYCETIN] are 0.007 µM, 0.032 µM and 252 µM.
The like results for `NCC[C@H](O)C(=O)N[C@@H]1C[C@H](N)[C@@]2(CC[C@H](O)[C@H](O)CO2)[C@H](O)[C@H]1O` were, in that order, 6.9 µM, 186 µM and above 1000 µM.
`N[C@@H]1C[C@H](N)[C@@]2(CC[C@H](O)[C@H](O)CO2)[C@H](O)[C@H]1O`: on Nucleic Acid, it took 74 µM to reach a half-maximal effect (EC50). For the same compound, the IC50 was determined as 118 µM at Bacterial 70S ribosome and 130 µM on Ribosome.
The corresponding values for `NCCCC[C@H](N)C(=O)N[C@@H]1C[C@H](N)[C@@]2(CC[C@H](O)[C@H](O)CO2)[C@H](O)[C@H]1O` are 12 µM, 98 µM and above 1000 µM.
Take `N[C@@H]1C[C@H](N)[C@@]2(C[C@H](O)[C@H](O)CO2)[C@H](O)[C@H]1O`: the EC50 at Nucleic Acid came to 6.5 µM. Also, the 50% inhibitory concentration (IC50) at Bacterial 70S ribosome is 11.3 µM; at Ribosome, above 1000 µM.
The like results for `N[C@@H]1C[C@H](N)[C@@]2(CCC=CCO2)[C@H](O)[C@H]1O` were, in that order, 8.4 µM, above 1000 µM and above 1000 µM.
The corresponding values for `NC[C@H]1O[C@H](O[C@H]2[C@H](O)[C@@H](O)[C@H](N)C[C@@H]2N)[C@H](N)[C@@H](O)[C@@H]1O` [NEAMINE] are 9.5 µM, 5 µM and 120 µM.
